Data published in ChEMBL document CHEMBL1130327, “Synthesis and antimalarial effects of phenothiazine inhibitors of a Plasmodium falciparum cysteine protease” (J Med Chem, 1997).

Tests used:
Falcipain 2 = target: T1, Falcipain 2 (Plasmodium falciparum, UniProt Q9N6S8); test: Inhibition of falcipain activity; assay type: functional
T1 sequence (Q9N6S8 whole entry): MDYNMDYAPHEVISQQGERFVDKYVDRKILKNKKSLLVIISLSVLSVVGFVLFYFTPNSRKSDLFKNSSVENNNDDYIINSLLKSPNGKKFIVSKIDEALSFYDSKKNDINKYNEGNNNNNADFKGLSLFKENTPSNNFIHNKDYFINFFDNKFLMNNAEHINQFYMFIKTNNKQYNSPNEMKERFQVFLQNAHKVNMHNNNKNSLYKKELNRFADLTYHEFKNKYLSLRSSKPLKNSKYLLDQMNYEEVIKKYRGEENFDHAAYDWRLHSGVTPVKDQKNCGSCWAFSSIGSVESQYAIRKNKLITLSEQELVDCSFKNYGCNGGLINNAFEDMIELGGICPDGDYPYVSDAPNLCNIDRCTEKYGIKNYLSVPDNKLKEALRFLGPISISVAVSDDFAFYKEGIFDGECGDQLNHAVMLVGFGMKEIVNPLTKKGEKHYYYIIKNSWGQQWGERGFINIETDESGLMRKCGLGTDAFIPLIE
How it was run: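 Soluble parasite extract containing falcipain (30 nM) preincubated 30 min at room temperature with compound (100× DMSO stocks) and 10 mM DTT in 0.1 M sodium acetate, pH 5.5. Z-Phe-Arg-AMC then added to 50 μM final. Fluorescence (ex 380, em 460 nm) followed continuously for 30 min. Rates compared with DMSO controls. Multiple concentrations tested in duplicate or triplicate; IC50 extrapolated from % control activity curves.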

Plasmodium falciparum [1] = test: Inhibition of parasitaemia in ring-form development assay; assay type: functional, organism-based
How it was run: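 Ring-stage Itg2 cultures (2 mL) incubated with compound from 100× DMSO stocks. Medium changed at 24 h with inhibitor maintained. At 48 h, new ring forms per 1000 erythrocytes counted on Giemsa-stained smears and compared with 1% DMSO controls.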

Plasmodium falciparum [2] = test: Inhibition of parasitaemia in [3H]hypoxanthine incorporation assay; assay type: functional, organism-based
How it was run: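 Ring-stage P. falciparum Itg2 cultures (300 μL) given compound from 100× DMSO stocks for 24 h. [3H]hypoxanthine then added (0.0144 μg, 1.2 μCi per well) for a further 18 h. Cells harvested onto glass-fiber filters and counted by scintillation. Uptake compared with 1% DMSO controls; IC50 extrapolated from % control curves.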

Hemozoin [3] = test: Inhibition of hemoglobin degradation as percentage of organisms with dark swollen food vacuoles; 10-50%; assay type: functional; design: scale not given: the % may be the effect or the level left; conditions: Plasmodium falciparum
MDCK = test: Compound was tested for inhibition of MDCK cell metabolism using MTT assay method.; assay type: functional, cell-based; conditions: Canis lupus familiaris
How it was run: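 MDCK cells cultured overnight in phenol red-free RPMI with 1–100 μM compound (100× DMSO stocks); medium then replaced with MTT (1 mg/mL) for 2 h. Supernatant removed, ethanol added, absorbance read at 560 nm. Compared with cells given 1% DMSO overnight.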

Hemozoin [4] = test: Inhibition of hemoglobin degradation as percentage of organisms with dark swollen food vacuoles; 50-90%; assay type: functional; design: scale not given: the % may be the effect or the level left; conditions: Plasmodium falciparum
Hemozoin [5] = test: Inhibition of hemoglobin degradation as percentage of organisms with dark swollen food vacuoles; assay type: functional; design: scale not given: the % may be the effect or the level left; conditions: Plasmodium falciparum
Hemozoin [6] = test: Inhibition of hemoglobin degradation as percentage of organisms with dark swollen food vacuoles; 0-10%; assay type: functional; design: scale not given: the % may be the effect or the level left; conditions: Plasmodium falciparum

With `COc1cccc(C2CC3=Nc4ccc(F)cc4SC3=C(O)C2)c1` (stereo not drawn) the IC50 (Falcipain 2) was 20 µM.
Compound `COc1ccc(C2CC3=Nc4ccc(F)cc4S(=O)(=O)C3=C(O)C2)cc1OC` (stereo not drawn) has an IC50 (Falcipain 2) of 5 µM, an IC50 (Plasmodium falciparum [1]) of 1 µM and an IC50 (Plasmodium falciparum [2]) of 3 µM. For the same compound, the Activity (Hemozoin [3]) was 50%.
`COc1ccc(C2CC3=Nc4ccc(Cl)cc4SC3=C(O)C2)cc1OC` (stereo not drawn) gave an IC50 (Falcipain 2) of 30 µM.
`OC1=C2Sc3cc(F)ccc3N=C2CC(c2ccc(Cl)cc2)C1` (stereo not drawn) showed an IC50 (Falcipain 2) of 5 µM, an IC50 (MDCK) greater than 100 µM and an IC50 (Plasmodium falciparum [1]) of 3 µM. The IC50 (Plasmodium falciparum [2]) was 4 µM and the Activity (Hemozoin [4]) was 90%.
`COc1ccc(C2CC3=Nc4ccc(Cl)cc4S(=O)(=O)C3=C(O)C2)cc1OC` (stereo not drawn) was tested, and the IC50 (Falcipain 2) was 50 µM.
Compound `CC1(C)CC2=Nc3ccc(F)cc3SC2=C(O)C1` has an IC50 (Falcipain 2) of 60 µM.
`OC1=C2Sc3cc(Cl)ccc3N=C2CC(c2ccc(Cl)cc2Cl)C1` (stereo not drawn) was tested, and the IC50 (Falcipain 2) was 10 µM.
`COc1cccc(C2CC3=Nc4ccc(F)cc4S(=O)(=O)C3=C(O)C2)c1` (stereo not drawn) showed an IC50 (Falcipain 2) of 5 µM, an IC50 (MDCK) greater than 100 µM and an IC50 (Plasmodium falciparum [1]) of 3 µM. It also gave an IC50 (Plasmodium falciparum [2]) of 3 µM and an Activity (Hemozoin [4]) of 90%.
`OC1=C2Sc3cc(Cl)ccc3N=C2CCC1` gave an IC50 (Falcipain 2) of 40 µM.
`OC1=C2Sc3cc(F)ccc3N=C2CC(c2ccc(Cl)cc2Cl)C1` (stereo not drawn) was tested, and the IC50 (Falcipain 2) was 10 µM.
`CC1(C)CC2=Nc3ccc(F)cc3S(=O)(=O)C2=C(O)C1` was tested, and the IC50 (Falcipain 2) was 5 µM, the IC50 (MDCK) was greater than 100 µM and the IC50 (Plasmodium falciparum [1]) was 30 µM. For the same compound, the IC50 (Plasmodium falciparum [2]) was 100 µM and the Activity (Hemozoin [5]) was greater than 90%.
With `COc1cccc(C2CC3=Nc4ccc(F)cc4SC3=C(O)C2)c1OC` (stereo not drawn) the IC50 (Falcipain 2) was 20 µM.
For `COc1ccc(C2CC3=Nc4ccc(Cl)cc4SC3=C(O)C2)cc1` (stereo not drawn), the IC50 (Falcipain 2) was 10 µM.
Compound `O=S1(=O)C2=C(O)CC(c3ccc(Cl)cc3Cl)CC2=Nc2ccc(Cl)cc21` (stereo not drawn) has an IC50 (Falcipain 2) of 30 µM.
In the case of `COc1ccc(C2CC3=Nc4ccc(Cl)cc4S(=O)(=O)C3=C(O)C2)cc1` (stereo not drawn), the IC50 (Falcipain 2) is reported as 30 µM.
In the case of `COc1cccc(C2CC3=Nc4ccc(Cl)cc4SC3=C(O)C2)c1` (stereo not drawn), the IC50 (Falcipain 2) is reported as 20 µM.
Compound `COc1cccc(C2CC3=Nc4ccc(Cl)cc4S(=O)(=O)C3=C(O)C2)c1OC` (stereo not drawn) has an IC50 (Falcipain 2) of 4 µM, an IC50 (MDCK) greater than 100 µM and an IC50 (Plasmodium falciparum [1]) of 2 µM. For the same compound, the IC50 (Plasmodium falciparum [2]) was 2 µM and the Activity (Hemozoin [5]) was greater than 90%.
`COc1cccc(C2CC3=Nc4ccc(Cl)cc4SC3=C(O)C2)c1OC` (stereo not drawn) was tested, and the IC50 (Falcipain 2) was 10 µM.
For `O=S1(=O)C2=C(O)CC(c3ccccc3)CC2=Nc2ccc(Cl)cc21` (stereo not drawn), the IC50 (Falcipain 2) was 4 µM, the IC50 (Plasmodium falciparum [1]) was 5 µM and the IC50 (Plasmodium falciparum [2]) was 5 µM. The Activity (Hemozoin [4]) was 90%.
Compound `OC1=C2Sc3cc(F)ccc3N=C2CC(c2ccccc2)C1` (stereo not drawn) has an IC50 (Falcipain 2) of 20 µM.
Compound `OC1=C2Sc3cc(Cl)ccc3N=C2CC(c2ccccc2)C1` (stereo not drawn) has an IC50 (Falcipain 2) of 10 µM.
In the case of `OC1=C2Sc3cc(Cl)ccc3N=C2CC(c2ccc(Cl)cc2)C1` (stereo not drawn), the IC50 (Falcipain 2) is reported as 4 µM, the IC50 (MDCK) is reported as 10 µM and the IC50 (Plasmodium falciparum [1]) is reported as 3 µM. The IC50 (Plasmodium falciparum [2]) was 6 µM and the Activity (Hemozoin [6]) was less than 10%.
`COc1ccc(C2CC3=Nc4ccc(F)cc4SC3=C(O)C2)cc1OC` (stereo not drawn) gave an IC50 (Falcipain 2) of 20 µM.
`O=S1(=O)C2=C(O)CC(c3ccc(Cl)cc3)CC2=Nc2ccc(Cl)cc21` (stereo not drawn) gave an IC50 (Falcipain 2) of 4 µM, an IC50 (Plasmodium falciparum [1]) of 4 µM and an IC50 (Plasmodium falciparum [2]) of 8 µM. The Activity (Hemozoin [3]) was 50%.
For `CC1(C)CC2=Nc3ccc(Cl)cc3SC2=C(O)C1`, the IC50 (Falcipain 2) was 30 µM.
For `O=S1(=O)C2=C(O)CC(c3ccc(Cl)cc3)CC2=Nc2ccc(F)cc21` (stereo not drawn), the IC50 (Falcipain 2) was 5 µM, the IC50 (Plasmodium falciparum [1]) was 6 µM and the IC50 (Plasmodium falciparum [2]) was 4 µM. It also gave an Activity (Hemozoin [3]) of 50%.
With `CC1(C)CC2=Nc3ccc(Cl)cc3S(=O)(=O)C2=C(O)C1` the IC50 (Falcipain 2) was 5 µM, the IC50 (MDCK) was greater than 100 µM and the IC50 (Plasmodium falciparum [1]) was 20 µM. The IC50 (Plasmodium falciparum [2]) was 60 µM and the Activity (Hemozoin [5]) was greater than 90%.
